Source: ChEMBL document CHEMBL3526048, “In vitro metabolism of rivoglitazone, a novel peroxisome proliferator-activated receptor γ agonist, in rat, monkey, and human liver microsomes and freshly isolated hepatocytes” (Drug Metab Dispos, 2011)

System: Liver microsome
Assay: Drug level in human liver microsomes treated with [14C]-rivoglitazone at 20 uM after 2 hrs by radio-HPLC/LC-MS/MS analysis in presence of NADPH-generating system/SAM
Type: ADME
Conditions: not given
Summary of the method: (§1)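 Pooled male liver microsomes (1 mg/ml protein; rat from 94 Sprague-Dawley, monkey from 8 cynomolgus, human from 23 donors) were incubated with [¹⁴C]rivoglitazone (20 μM). Buffer: 10 mM potassium phosphate (pH 7.4). Cofactors: NADPH-generating system (2 mM NADP⁺, 20 mM G6P, 2 U/ml G6PDH, 10 mM MgCl₂), with or without 2 mM SAM. Incubation 2 h at 37°C with shaking; controls lacked NADPH system and SAM alone. Acetonitrile stop, radio-HPLC plus LC-MS.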

| Drug metabolism | Structure (SMILES) |
| --- | --- |
| metabolite_detected | COc1ccc2nc(COc3ccc(CC(C(N)=O)S(C)(=O)=O)cc3)n(C)c2c1 (stereo unspecified) |
| metabolite_detected | COc1ccc2nc(COc3ccc(CC(C(N)=O)[S+](C)[O-])cc3)n(C)c2c1 (stereo unspecified) |

Molecular target: Cytochrome P450 3A5 (Homo sapiens, UniProt P20815)
Sequence (P20815 whole entry): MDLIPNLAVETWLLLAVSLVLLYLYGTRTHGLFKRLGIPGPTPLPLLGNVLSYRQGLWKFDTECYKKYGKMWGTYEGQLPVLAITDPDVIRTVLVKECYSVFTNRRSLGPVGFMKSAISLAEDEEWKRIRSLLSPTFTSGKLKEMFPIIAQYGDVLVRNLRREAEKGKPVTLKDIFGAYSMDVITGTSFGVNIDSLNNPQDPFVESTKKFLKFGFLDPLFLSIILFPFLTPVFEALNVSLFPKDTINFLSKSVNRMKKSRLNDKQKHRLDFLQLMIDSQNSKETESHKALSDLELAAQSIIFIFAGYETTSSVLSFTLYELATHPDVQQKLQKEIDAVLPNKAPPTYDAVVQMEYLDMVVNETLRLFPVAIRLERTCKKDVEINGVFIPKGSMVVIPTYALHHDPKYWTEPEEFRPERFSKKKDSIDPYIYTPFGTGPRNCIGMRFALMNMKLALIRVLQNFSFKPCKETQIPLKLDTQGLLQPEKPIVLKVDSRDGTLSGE
Assay: Activity of human CYP3A5 expressed in microsomes isolated from baculovirus infected insect cell assessed as enzyme-mediated compound formation treated with [14C]-rivoglitazone at 20 uM after 2 hrs by radio-HPLC/LC-MS/MS analysis in presence of NADPH-generating system and NADPH-generating system/SAM
Type: ADME
Conditions: not given
Summary of the method: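 cDNA-expressed human CYP3A5 in baculovirus-insect-cell microsomes (1 mg/ml protein) was incubated with [¹⁴C]rivoglitazone (20 μM) in 50 mM potassium phosphate (pH 7.4) or 100 mM Tris-HCl (pH 7.5). NADPH-generating system: 2 mM NADP⁺, 20 mM glucose 6-phosphate, 2 units/ml G6PDH, 10 mM MgCl₂. Incubation ran 2 h at 37°C with shaking; insect-cell control supersomes served as control. Acetonitrile stop, supernatant concentrated, then radio-HPLC, LC-MS and LC-MS/MS.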

| Drug metabolism | Structure (SMILES) |
| --- | --- |
| metabolite_detected | Cn1c(COc2ccc(CC3SC(=O)NC3=O)cc2)nc2ccc(O)cc21 (stereo unspecified) |

System: Hepatocyte (Macaca fascicularis)
Assay: Drug level in monkey hepatocytes treated with [14C]-rivoglitazone at 30 uM after 3 hrs by radio-HPLC/LC-MS/MS analysis in presence of NADPH-generating system and NADPH-generating system/SAM
Conditions: cynomolgus monkey

| Drug metabolism | Structure (SMILES) |
| --- | --- |
| metabolite_detected | Cn1c(COc2ccc(CC3SC(=O)NC3=O)cc2)nc2ccc(O)cc21 (stereo unspecified) |

System: Hepatocyte
Assay: Drug level in human hepatocytes treated with [14C]-rivoglitazone at 30 uM after 3 hrs by radio-HPLC/LC-MS/MS analysis in presence of NADPH-generating system/SAM
Type: ADME, cell-based
Conditions: not given

| Drug metabolism | Structure (SMILES) |
| --- | --- |
| metabolite_detected | COc1ccc2nc(COc3ccc(CC(C(N)=O)S(C)(=O)=O)cc3)n(C)c2c1 (stereo unspecified) |
| metabolite_detected | COc1ccc2nc(COc3ccc(CC(C(N)=O)[S+](C)[O-])cc3)n(C)c2c1 (stereo unspecified) |

System: Hepatocyte
Assay: Drug level in human hepatocytes treated with [14C]-rivoglitazone at 30 uM after 3 hrs by radio-HPLC/LC-MS/MS analysis in presence of NADPH-generating system and NADPH-generating system/SAM
Type: ADME, cell-based
Conditions: not given

| Drug metabolism | Structure (SMILES) |
| --- | --- |
| metabolite_detected | Cn1c(COc2ccc(CC3SC(=O)NC3=O)cc2)nc2ccc(O)cc21 (stereo unspecified) |

System: Hepatocyte
Assay: Drug level in rat hepatocytes treated with [14C]-rivoglitazone at 30 uM after 3 hrs by radio-HPLC/LC-MS/MS analysis in presence of NADPH-generating system/SAM
Type: ADME, cell-based
Conditions: not given

| Drug metabolism | Structure (SMILES) |
| --- | --- |
| metabolite_detected | COc1ccc2nc(COc3ccc(CC(C(N)=O)S(C)(=O)=O)cc3)n(C)c2c1 (stereo unspecified) |
| metabolite_detected | COc1ccc2nc(COc3ccc(CC(C(N)=O)[S+](C)[O-])cc3)n(C)c2c1 (stereo unspecified) |

System: Hepatocyte
Assay: Drug level in rat hepatocytes treated with [14C]-rivoglitazone at 30 uM after 3 hrs by radio-HPLC/LC-MS/MS analysis in presence of NADPH-generating system and NADPH-generating system/SAM
Type: ADME, cell-based
Conditions: not given

| Drug metabolism | Structure (SMILES) |
| --- | --- |
| metabolite_detected | Cn1c(COc2ccc(CC3SC(=O)NC3=O)cc2)nc2ccc(O)cc21 (stereo unspecified) |

Molecular target: Cytochrome P450 2D6 (Homo sapiens, UniProt P10635)
Sequence (P10635 whole entry): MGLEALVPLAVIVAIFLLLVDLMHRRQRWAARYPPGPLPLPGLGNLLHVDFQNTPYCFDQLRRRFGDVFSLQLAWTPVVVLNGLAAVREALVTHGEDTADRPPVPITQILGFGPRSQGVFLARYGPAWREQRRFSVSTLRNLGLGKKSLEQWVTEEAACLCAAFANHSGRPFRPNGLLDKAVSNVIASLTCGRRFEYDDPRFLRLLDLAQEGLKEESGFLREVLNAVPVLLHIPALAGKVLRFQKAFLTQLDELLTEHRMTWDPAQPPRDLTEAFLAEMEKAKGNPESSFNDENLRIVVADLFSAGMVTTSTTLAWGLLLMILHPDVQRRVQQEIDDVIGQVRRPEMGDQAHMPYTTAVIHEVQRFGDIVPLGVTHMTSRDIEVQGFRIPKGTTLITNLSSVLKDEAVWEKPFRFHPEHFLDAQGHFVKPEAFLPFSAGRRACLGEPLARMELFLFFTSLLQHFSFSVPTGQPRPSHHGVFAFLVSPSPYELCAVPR
Assay: Activity of human CYP2D6 expressed in microsomes isolated from baculovirus infected insect cell assessed as enzyme-mediated compound formation treated with [14C]-rivoglitazone at 20 uM after 2 hrs by radio-HPLC/LC-MS/MS analysis in presence of NADPH-generating system and NADPH-generating system/SAM
Type: ADME
Conditions: not given

| Drug metabolism | Structure (SMILES) |
| --- | --- |
| metabolite_detected | Cn1c(COc2ccc(CC3SC(=O)NC3=O)cc2)nc2ccc(O)cc21 (stereo unspecified) |

System: not listed separately
Assay: Drug level in cynomolgus monkey liver microsomes treated with [14C]-rivoglitazone at 20 uM after 2 hrs by radio-HPLC/LC-MS/MS analysis in presence of NADPH-generating system/SAM
Type: ADME, Macaca fascicularis
Conditions: not given
Summary of the method: as §1

| Drug metabolism | Structure (SMILES) |
| --- | --- |
| metabolite_detected | COc1ccc2nc(COc3ccc(CC(C(N)=O)S(C)(=O)=O)cc3)n(C)c2c1 (stereo unspecified) |
| metabolite_detected | COc1ccc2nc(COc3ccc(CC(C(N)=O)[S+](C)[O-])cc3)n(C)c2c1 (stereo unspecified) |

System: not listed separately
Assay: Retention time of the compound by LC-MS/MS analysis
Type: physicochemical
Conditions: not given
Summary of the method: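 LC-MS/MS used a YMC-Pack ODS-A column (1.5 × 150 mm, 5 μm) at 30°C, 0.1 ml/min. Mobile phase was water and acetonitrile, each with 0.01% TFA. Gradient: 12→60% B over 30 min, →90% B over 5 min, hold 5 min. Detection was UV 220 nm with positive ESI Q-TOF (capillary 3300 V, cone 45 V), collision energy 20 eV and xenon as collision gas.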

| Retention_time | Structure (SMILES) |
| --- | --- |
| 19.2 min | Cn1c(COc2ccc(CC3SC(=O)NC3=O)cc2)nc2ccc(O)cc21 (stereo unspecified) |
| 18.1 min | COc1ccc2nc(COc3ccc(CC(C(N)=O)S(C)(=O)=O)cc3)n(C)c2c1 (stereo unspecified) |
| 16.1 min | COc1ccc2nc(COc3ccc(CC(C(N)=O)[S+](C)[O-])cc3)n(C)c2c1 (stereo unspecified) |

System: Liver microsome
Assay: Drug level in Sprague-Dawley rat liver microsomes treated with [14C]-rivoglitazone at 20 uM after 2 hrs by radio-HPLC/LC-MS/MS analysis in presence of NADPH-generating system and NADPH-generating system/SAM
Type: ADME
Conditions: not given
Summary of the method: as §1

| Drug metabolism | Structure (SMILES) |
| --- | --- |
| metabolite_detected | Cn1c(COc2ccc(CC3SC(=O)NC3=O)cc2)nc2ccc(O)cc21 (stereo unspecified) |

Molecular target: Cytochrome P450 3A4 (Homo sapiens, UniProt P08684)
Sequence (P08684 whole entry): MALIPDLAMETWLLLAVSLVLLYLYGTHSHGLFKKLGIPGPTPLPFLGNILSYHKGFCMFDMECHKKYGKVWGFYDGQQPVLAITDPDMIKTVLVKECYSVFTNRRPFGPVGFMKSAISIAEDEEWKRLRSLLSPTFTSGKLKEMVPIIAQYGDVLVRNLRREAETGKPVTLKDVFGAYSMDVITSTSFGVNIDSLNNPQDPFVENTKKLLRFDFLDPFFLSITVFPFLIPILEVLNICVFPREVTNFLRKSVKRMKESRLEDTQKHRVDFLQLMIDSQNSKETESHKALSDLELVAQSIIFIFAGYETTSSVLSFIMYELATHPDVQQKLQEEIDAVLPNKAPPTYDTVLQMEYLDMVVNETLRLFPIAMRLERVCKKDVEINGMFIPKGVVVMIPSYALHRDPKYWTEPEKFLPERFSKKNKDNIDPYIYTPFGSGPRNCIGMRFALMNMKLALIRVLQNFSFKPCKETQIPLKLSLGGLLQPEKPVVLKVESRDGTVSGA
Assay: Activity of human CYP3A4 expressed in microsomes isolated from baculovirus infected insect cell assessed as enzyme-mediated compound formation treated with [14C]-rivoglitazone at 20 uM after 2 hrs by radio-HPLC/LC-MS/MS analysis in presence of NADPH-generating system and NADPH-generating system/SAM
Type: ADME
Conditions: not given

| Drug metabolism | Structure (SMILES) |
| --- | --- |
| metabolite_detected | Cn1c(COc2ccc(CC3SC(=O)NC3=O)cc2)nc2ccc(O)cc21 (stereo unspecified) |

Molecular target: T1, Cytochrome P450 2C8 (Homo sapiens, UniProt P10632)
T1 sequence (P10632 whole entry): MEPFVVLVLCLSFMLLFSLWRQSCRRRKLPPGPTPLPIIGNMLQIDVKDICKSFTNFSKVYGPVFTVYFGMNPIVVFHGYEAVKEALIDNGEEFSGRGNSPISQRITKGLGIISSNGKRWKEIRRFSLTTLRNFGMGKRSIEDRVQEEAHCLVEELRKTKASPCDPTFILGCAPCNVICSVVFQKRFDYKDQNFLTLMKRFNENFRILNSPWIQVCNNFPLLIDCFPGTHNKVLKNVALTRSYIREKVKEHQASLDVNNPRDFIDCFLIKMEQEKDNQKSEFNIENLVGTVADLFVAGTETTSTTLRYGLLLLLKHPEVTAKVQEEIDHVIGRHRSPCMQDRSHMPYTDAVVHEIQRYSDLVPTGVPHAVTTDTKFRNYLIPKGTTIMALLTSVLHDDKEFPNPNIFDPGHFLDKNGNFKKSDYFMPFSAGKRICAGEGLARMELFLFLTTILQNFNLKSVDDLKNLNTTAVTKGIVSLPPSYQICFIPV
Assay: Activity of human CYP2C8 expressed in microsomes isolated from baculovirus infected insect cell assessed as enzyme-mediated compound formation treated with [14C]-rivoglitazone at 20 uM after 2 hrs by radio-HPLC/LC-MS/MS analysis in presence of NADPH-generating system and NADPH-generating system/SAM
Type: ADME
Conditions: not given
Summary of the method: (§2)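 Baculovirus/insect-cell microsomes expressing single human CYPs, 1 mg/ml protein, with 50 mM potassium phosphate (pH 7.4) or 100 mM Tris-HCl (pH 7.5). NADPH-generating system: 2 mM NADP⁺, 20 mM glucose 6-phosphate, 2 units/ml G6PDH, 10 mM MgCl₂. [¹⁴C]rivoglitazone at 20 μM, 2 h at 37°C with shaking. Control used insect-cell control supersomes. Stopped with acetonitrile; supernatant concentrated under nitrogen; metabolites analysed by radio-HPLC, LC-MS and LC-MS/MS.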

| Drug metabolism | Structure (SMILES) |
| --- | --- |
| metabolite_detected | Cn1c(COc2ccc(CC3SC(=O)NC3=O)cc2)nc2ccc(O)cc21 (stereo unspecified) |

Molecular target: Cytochrome P450 2C19 (Homo sapiens, UniProt P33261)
Sequence (P33261 whole entry): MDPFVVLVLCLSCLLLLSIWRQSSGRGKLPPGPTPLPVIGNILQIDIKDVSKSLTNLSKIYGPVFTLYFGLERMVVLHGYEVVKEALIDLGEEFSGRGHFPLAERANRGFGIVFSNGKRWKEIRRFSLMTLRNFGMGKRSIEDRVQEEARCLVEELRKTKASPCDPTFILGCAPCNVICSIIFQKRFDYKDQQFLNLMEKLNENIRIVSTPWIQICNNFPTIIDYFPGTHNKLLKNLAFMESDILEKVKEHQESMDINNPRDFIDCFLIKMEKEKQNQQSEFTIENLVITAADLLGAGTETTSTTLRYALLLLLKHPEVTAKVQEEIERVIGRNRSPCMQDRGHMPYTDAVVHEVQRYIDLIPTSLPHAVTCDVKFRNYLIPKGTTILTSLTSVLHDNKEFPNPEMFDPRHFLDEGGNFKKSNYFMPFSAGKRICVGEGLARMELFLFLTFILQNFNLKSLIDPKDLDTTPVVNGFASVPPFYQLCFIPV
Assay: Activity of human CYP2C19 expressed in microsomes isolated from baculovirus infected insect cell assessed as enzyme-mediated compound formation treated with [14C]-rivoglitazone at 20 uM after 2 hrs by radio-HPLC/LC-MS/MS analysis in presence of NADPH-generating system and NADPH-generating system/SAM
Type: ADME
Conditions: not given
Summary of the method: as §2

| Drug metabolism | Structure (SMILES) |
| --- | --- |
| metabolite_detected | Cn1c(COc2ccc(CC3SC(=O)NC3=O)cc2)nc2ccc(O)cc21 (stereo unspecified) |

System: Liver microsome
Assay: Drug level in human liver microsomes treated with [14C]-rivoglitazone at 20 uM after 2 hrs by radio-HPLC/LC-MS/MS analysis in presence of NADPH-generating system and NADPH-generating system/SAM
Type: ADME
Conditions: not given
Summary of the method: as §1

| Drug metabolism | Structure (SMILES) |
| --- | --- |
| metabolite_detected | Cn1c(COc2ccc(CC3SC(=O)NC3=O)cc2)nc2ccc(O)cc21 (stereo unspecified) |

Molecular target: T2, Cytochrome P450 1A2 (Homo sapiens, UniProt P05177)
T2 sequence (P05177 whole entry): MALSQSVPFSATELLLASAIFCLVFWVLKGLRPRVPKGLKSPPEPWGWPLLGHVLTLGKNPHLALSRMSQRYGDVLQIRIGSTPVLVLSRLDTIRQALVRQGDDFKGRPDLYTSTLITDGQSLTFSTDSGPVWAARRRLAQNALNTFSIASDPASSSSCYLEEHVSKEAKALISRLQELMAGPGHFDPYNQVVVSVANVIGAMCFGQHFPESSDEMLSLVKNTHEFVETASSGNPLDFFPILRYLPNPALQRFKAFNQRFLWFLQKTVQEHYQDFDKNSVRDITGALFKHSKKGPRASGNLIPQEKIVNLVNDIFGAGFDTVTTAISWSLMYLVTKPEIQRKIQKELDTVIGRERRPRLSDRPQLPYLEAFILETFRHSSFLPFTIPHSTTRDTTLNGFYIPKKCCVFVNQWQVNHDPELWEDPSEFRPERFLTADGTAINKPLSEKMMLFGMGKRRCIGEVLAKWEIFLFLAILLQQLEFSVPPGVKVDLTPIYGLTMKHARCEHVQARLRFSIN
Assay: Activity of human CYP1A2 expressed in microsomes isolated from baculovirus infected insect cell assessed as enzyme-mediated compound formation treated with [14C]-rivoglitazone at 20 uM after 2 hrs by radio-HPLC/LC-MS/MS analysis in presence of NADPH-generating system and NADPH-generating system/SAM
Type: ADME
Conditions: not given
Summary of the method: as §2

| Drug metabolism | Structure (SMILES) |
| --- | --- |
| metabolite_detected | Cn1c(COc2ccc(CC3SC(=O)NC3=O)cc2)nc2ccc(O)cc21 (stereo unspecified) |

System: Liver microsome
Assay: Drug level in Sprague-Dawley rat liver microsomes treated with [14C]-rivoglitazone at 20 uM after 2 hrs by radio-HPLC/LC-MS/MS analysis in presence of NADPH-generating system/SAM
Type: ADME
Conditions: not given
Summary of the method: as §1

| Drug metabolism | Structure (SMILES) |
| --- | --- |
| metabolite_detected | COc1ccc2nc(COc3ccc(CC(C(N)=O)S(C)(=O)=O)cc3)n(C)c2c1 (stereo unspecified) |
| metabolite_detected | COc1ccc2nc(COc3ccc(CC(C(N)=O)[S+](C)[O-])cc3)n(C)c2c1 (stereo unspecified) |

System: not listed separately
Assay: Drug level in cynomolgus monkey liver microsomes treated with [14C]-rivoglitazone at 20 uM after 2 hrs by radio-HPLC/LC-MS/MS analysis in presence of NADPH-generating system and NADPH-generating system/SAM
Type: ADME, Macaca fascicularis
Conditions: not given
Summary of the method: as §1

| Drug metabolism | Structure (SMILES) |
| --- | --- |
| metabolite_detected | Cn1c(COc2ccc(CC3SC(=O)NC3=O)cc2)nc2ccc(O)cc21 (stereo unspecified) |

Molecular target: Cytochrome P450 2C9 (Homo sapiens, UniProt P11712)
Sequence (P11712 whole entry): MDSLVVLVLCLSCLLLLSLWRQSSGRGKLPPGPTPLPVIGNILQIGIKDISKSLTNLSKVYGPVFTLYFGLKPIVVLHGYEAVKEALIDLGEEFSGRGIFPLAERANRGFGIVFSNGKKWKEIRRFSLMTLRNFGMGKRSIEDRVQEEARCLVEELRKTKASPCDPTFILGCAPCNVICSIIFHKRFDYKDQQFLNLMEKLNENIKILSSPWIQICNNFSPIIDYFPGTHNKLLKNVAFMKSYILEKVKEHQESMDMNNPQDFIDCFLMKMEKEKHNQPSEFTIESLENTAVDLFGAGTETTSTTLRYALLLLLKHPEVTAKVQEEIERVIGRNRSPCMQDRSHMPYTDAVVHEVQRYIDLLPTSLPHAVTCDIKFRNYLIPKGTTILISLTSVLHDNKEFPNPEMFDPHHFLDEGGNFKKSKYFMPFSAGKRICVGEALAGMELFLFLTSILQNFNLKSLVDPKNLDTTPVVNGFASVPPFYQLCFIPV
Assay: Activity of human CYP2C9 expressed in microsomes isolated from baculovirus infected insect cell assessed as enzyme-mediated compound formation treated with [14C]-rivoglitazone at 20 uM after 2 hrs by radio-HPLC/LC-MS/MS analysis in presence of NADPH-generating system and NADPH-generating system/SAM
Type: ADME
Conditions: not given

| Drug metabolism | Structure (SMILES) |
| --- | --- |
| metabolite_detected | Cn1c(COc2ccc(CC3SC(=O)NC3=O)cc2)nc2ccc(O)cc21 (stereo unspecified) |
